ChEMBL document CHEMBL3425488, “Novel histone deacetylase inhibitors induce growth arrest, apoptosis, and differentiation in sarcoma cancer stem cells” (J Med Chem, 2015)
Activity calls are given as the source filed them. The calls are words filed in the database; no cut-off is given here.

Key:
HOS = assay: Cytotoxicity against HOS cells assessed as cell viability at 10 to 100 uM after 72 hrs by MTT assay; type: functional, cell-based; conditions: Homo sapiens
MG-63 = assay: Cytotoxicity against human MG63 cells assessed as cell viability at 10 to 100 uM after 72 hrs by MTT assay; type: functional, cell-based
Outline: (§1)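 Sarcosphere-derived CSC cultures exposed 72 h to concentrations from 100 μM down to 0.1 μM. Viability compared with DMSO-only treated cells. IC50 calculated by linear regression.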

RD = assay: Cytotoxicity against human RD cells assessed as cell viability at 10 to 100 uM after 72 hrs by MTT assay; type: functional, cell-based
A204 = assay: Cytotoxicity against human A204 cells assessed as cell viability at 10 to 100 uM after 72 hrs by MTT assay; type: functional, cell-based
SK-ES1 = assay: Cytotoxicity against human SK-ES-1 cells assessed as cell viability at 10 to 100 uM after 72 hrs by MTT assay; type: functional, cell-based; outline: as §1
A673 = assay: Cytotoxicity against human A673 cells assessed as cell viability at 10 to 100 uM after 72 hrs by MTT assay; type: functional, cell-based; outline: as §1
[1] = Cytotoxicity against human MG63 cells assessed as inhibition of cell viability after 72 hrs by MTT assay; type: functional, MG-63
Outline: (§2)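 Stem-like cells were taken from sarcosphere cultures and exposed for 72 h to concentrations from 100 μM down to 0.1 μM. Viability was compared with cells given DMSO vehicle alone. IC50 was calculated by linear regression of the dose-response curves.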

[2] = Cytotoxicity against human SK-ES-1 cells assessed as inhibition of cell viability after 72 hrs by MTT assay; type: functional, SK-ES1; outline: as §2

SMILES	Activity (HOS)	Activity (MG-63)	Activity (RD)	Activity (A204)	Activity (SK-ES1)	Activity (A673)	INH [1] [µM]	INH [2] [µM]
O=c1nc2oc3ccc4ccccc4c3cc-2c(=O)n1-c1ccccc1	Active	Active	Active	Active	Active	Active		
Cn1c(/C=C/C(=O)NO)ccc1/C=C/C(=O)c1cccc(F)c1							38.3	50.7
